This is an account of results in ChEMBL document CHEMBL1123038, “Potential neuroleptic agents. 3. Chemistry and antidopaminergic properties of substituted 6-methoxysalicylamides” (J Med Chem, 1985).

Holding throughout (type): functional
Holding throughout (details): ip

The subject of test [1] is Rattus norvegicus. Nature of the test: Compound was evaluated in vivo for antagonist activity against apomorphine induced behavioral syndrome such as Hyperactivity in rat after intraperitoneal administration; activity value ranges from 0.14-0.18.
Test [2] relates to Rattus norvegicus. Kind of test: Compound was evaluated in vivo its antagonist activity against apomorphine induced behavioral syndrome such as Stereotypy in rat after intraperitoneal administration; activity value ranges from 0.74-0.87. The essentials: (§1)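 Male Sprague-Dawley rats (275–325 g) got compound ip (saline, or acetic acid/distilled water vehicle) 60 min ahead of sc apomorphine 1 mg/kg given into the neck. Stereotypy strength was scored 5, 20, 40 and 60 min after apomorphine. […] It was computed by Theil's method with Sen tie correction, using 5–6+ dose levels and 6–8 animals per dose.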

The subject of test [3] is Rattus norvegicus. Kind of test: Compound was evaluated in vivo its antagonist activity against apomorphine induced behavioral syndrome such as Stereotypy in rat after intraperitoneal administration; activity value ranges from 0.89-1.02. In outline:
as §1

Test [4] relates to Rattus norvegicus. Nature of the test: Compound was evaluated in vivo for antagonist activity against apomorphine induced behavioral syndrome such as Hyperactivity in rat after intraperitoneal administration; activity value ranges from 1.15-1.26.
Test [5] deals with Rattus norvegicus. Kind of test: Compound was evaluated in vivo its antagonist activity against apomorphine induced behavioral syndrome such as Stereotypy in rat after intraperitoneal administration; activity value ranges from 0.24-0.25. The essentials:
as §1

Test [6] deals with Rattus norvegicus. Kind of test: Compound was evaluated in vivo for antagonist activity against apomorphine induced behavioral syndrome such as Hyperactivity in rat after intraperitoneal administration; activity value ranges from 0.11-0.13. In outline: (§2)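 Male Sprague-Dawley rats (275–325 g) received test compound ip (in saline, or acetic acid plus distilled water) 60 min before apomorphine 1 mg/kg sc into the neck. Behaviour was scored at 5, 20, 40 and 60 min after apomorphine.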

Test [7] relates to Rattus norvegicus. Kind of test: Compound was evaluated in vivo its antagonist activity against apomorphine induced behavioral syndrome such as Stereotypy in rat after intraperitoneal administration; activity value ranges from 0.65-0.66. In outline: as §1
Test [8] concerns Rattus norvegicus. Kind of test: Compound was evaluated in vivo for antagonist activity against apomorphine induced behavioral syndrome such as Hyperactivity in rat after intraperitoneal administration; activity value ranges from 0.42-0.43.
Test [9] deals with Rattus norvegicus. Nature of the test: Compound was evaluated in vivo its antagonist activity against apomorphine induced behavioral syndrome such as Stereotypy in rat after intraperitoneal administration; activity value ranges from 2.0-2.0. In outline: as §1
For test [10], the system named is Rattus norvegicus. Kind of test: Compound was evaluated in vivo for antagonist activity against apomorphine induced behavioral syndrome such as Hyperactivity in rat after intraperitoneal administration; activity value ranges from 1.07-1.15.
The subject of test [11] is Rattus norvegicus. Kind of test: Compound was evaluated in vivo its antagonist activity against apomorphine induced behavioral syndrome such as Stereotypy in rat after intraperitoneal administration; activity value ranges from 6.5-6.8. In outline: as §1
The test system of test [12] is Rattus norvegicus. Kind of test: Compound was evaluated in vivo for antagonist activity against apomorphine induced behavioral syndrome such as Hyperactivity in rat after intraperitoneal administration; activity value ranges from 6.0-6.2.
Test [13] has as its system Rattus norvegicus. Kind of test: Compound was evaluated in vivo its antagonist activity against apomorphine induced behavioral syndrome such as Stereotypy in rat after intraperitoneal administration activity value ranges from 0.81-0.95. The essentials: as §1
The test system of test [14] is Rattus norvegicus. Kind of test: Compound was evaluated in vivo for antagonist activity against apomorphine induced behavioral syndrome such as Hyperactivity in rat after intraperitoneal administration; activity value ranges from 0.19-0.20.
The subject of test [15] is Rattus norvegicus. Nature of the test: Compound was evaluated in vivo for antagonist activity against apomorphine induced behavioral syndrome such as Hyperactivity in rat after intraperitoneal administration; activity value ranges from 5.2-6.9.
The test system of test [16] is Rattus norvegicus. Kind of test: Compound was evaluated in vivo for antagonist activity against apomorphine induced behavioral syndrome such as Hyperactivity in rat after intraperitoneal administration; activity value ranges from 2.7-3.8.
The subject of test [17] is Rattus norvegicus. Nature of the test: Compound was evaluated in vivo its antagonist activity against apomorphine induced behavioral syndrome such as Stereotypy in rat after intraperitoneal administration; activity value ranges from 15.1-15.8. In outline: as §1
The subject of test [18] is Rattus norvegicus. Kind of test: Compound was evaluated in vivo for antagonist activity against apomorphine induced behavioral syndrome such as Hyperactivity in rat after intraperitoneal administration; activity value ranges from 0.65-0.85.
Test [19] has as its system Rattus norvegicus. Nature of the test: Compound was evaluated in vivo its antagonist activity against apomorphine induced behavioral syndrome such as Stereotypy in rat after intraperitoneal administration; activity value ranges from 2.4-2.7. In outline: as §1
Test [20] deals with Rattus norvegicus. Nature of the test: Compound was evaluated in vivo its antagonist activity against apomorphine induced behavioral syndrome such as Stereotypy in rat after intraperitoneal administration; activity value ranges from 1.8-2.2. In outline:
as §1

The test system of test [21] is Rattus norvegicus. Kind of test: Compound was evaluated in vivo for antagonist activity against apomorphine induced behavioral syndrome such as Hyperactivity in rat after intraperitoneal administration; activity value ranges from 0.46-0.49.
Test [22] concerns Rattus norvegicus. Kind of test: Compound was evaluated in vivo for antagonist activity against apomorphine induced behavioral syndrome such as Hyperactivity in rat after intraperitoneal administration; activity value ranges from 0.78-1.07.
Test [23] relates to Rattus norvegicus. Kind of test: Compound was evaluated in vivo its antagonist activity against apomorphine induced behavioral syndrome such as Stereotypy in rat after intraperitoneal administration; activity value ranges from 13.8-14.1. The essentials: as §1
The test system of test [24] is Rattus norvegicus. Kind of test: Compound was evaluated in vivo its antagonist activity against apomorphine induced behavioral syndrome such as Stereotypy in rat after intraperitoneal administration; activity value ranges from 0.56-0.95. The essentials:
as §1

The subject of test [25] is Rattus norvegicus. Kind of test: Compound was evaluated in vivo for antagonist activity against apomorphine induced behavioral syndrome such as Hyperactivity in rat after intraperitoneal administration; activity value ranges from 0.45-0.49.
Test [26] deals with Rattus norvegicus. Kind of test: Compound was evaluated in vivo for antagonist activity against apomorphine induced behavioral syndrome such as Hyperactivity in rat after intraperitoneal administration; activity value ranges from 0.36-0.43.
In test [27] the test system is Rattus norvegicus. Nature of the test: Compound was evaluated in vivo its antagonist activity against apomorphine induced behavioral syndrome such as Stereotypy in rat after intraperitoneal administration; activity value ranges from 7.6-8.3. The essentials:
as §1

The test system of test [28] is Rattus norvegicus. Kind of test: Compound was evaluated in vivo its antagonist activity against apomorphine induced behavioral syndrome such as Stereotypy in rat after intraperitoneal administration; activity value ranges from 0.30-0.33. The essentials: as §1
For test [29], the system named is Rattus norvegicus. Nature of the test: Compound was evaluated in vivo for antagonist activity against apomorphine induced behavioral syndrome such as Hyperactivity in rat after intraperitoneal administration; activity value ranges from 0.054-0.055.
In test [30] the test system is Rattus norvegicus. Kind of test: Compound was evaluated in vivo its antagonist activity against apomorphine induced behavioral syndrome such as Stereotypy in rat after intraperitoneal administration; activity value ranges from 2.82-3.02. In outline:
as §1

For test [31], the system named is Rattus norvegicus. Kind of test: Compound was evaluated in vivo for antagonist activity against apomorphine induced behavioral syndrome such as Hyperactivity in rat after intraperitoneal administration; activity value ranges from 1.58-1.78.
The test system of test [32] is Rattus norvegicus. Kind of test: Compound was evaluated in vivo for antagonist activity against apomorphine induced behavioral syndrome such as Hyperactivity in rat after intraperitoneal administration; activity value ranges from 0.27-0.35. The essentials:
as §2

Test [33] deals with Rattus norvegicus. Kind of test: Compound was evaluated in vivo its antagonist activity against apomorphine induced behavioral syndrome such as Stereotypy in rat after intraperitoneal administration.
In test [34] the test system is Rattus norvegicus. Nature of the test: Compound was evaluated in vivo its antagonist activity against apomorphine induced behavioral syndrome such as Stereotypy in rat after intraperitoneal administration; activity value ranges from 0.52-0.55. In outline: as §1
The test system of test [35] is Rattus norvegicus. Kind of test: Compound was evaluated in vivo for antagonist activity against apomorphine induced behavioral syndrome such as Hyperactivity in rat after intraperitoneal administration; activity value ranges from 0.11-0.16.

`CCCc1ccc(OC)c(C(=O)NC[C@@H]2CCCN2CC)c1O`: the ED50 in test [1] worked out at 0.16 µmol/kg; in [2], 0.79 µmol/kg. For `CCN1CCC[C@H]1CNC(=O)c1c(OC)ccc(C)c1O`, the ED50 is 0.95 µmol/kg in test [3] and 1.23 µmol/kg in test [4]. As to `CCc1ccc(OC)c(C(=O)NC[C@@H]2CCCN2CC)c1O`, the ED50 in test [5] worked out at 0.25 µmol/kg; in test [6], 0.12 µmol/kg. `CCCN1CCC[C@H]1CNC(=O)c1c(OC)ccc(Br)c1O`: the ED50 in [7] was 0.66 µmol/kg; in [8], 0.43 µmol/kg. As for `CCN1CCC[C@H]1CNC(=O)c1c(OC)ccc(I)c1OC`, the ED50 in test [9] was found to be 2.1 µmol/kg; in [10], 1.12 µmol/kg. As to `CCN1CCC[C@H]1CNC(=O)c1c(O)ccc(Br)c1OC`, the ED50 in test [11] came out at 6.6 µmol/kg; in test [12], 6.2 µmol/kg. With `CCN1CCC[C@H]1CNC(=O)c1c(OC)ccc(Cl)c1O`, the ED50 in test [13] amounted to 0.87 µmol/kg; in test [14], 0.2 µmol/kg. In turn, `CCN1CCC[C@H]1CNC(=O)c1c(OC)ccc(Cl)c1OC` had an ED50 in [15] of 6.3 µmol/kg. `CCCN1CCC[C@H]1CNC(=O)c1c(OC)ccc(Br)c1OC`: the values for the ED50 in test [16] and in [17] were 3.4 µmol/kg and 15.5 µmol/kg, respectively. In the case of `CCN1CCC[C@H]1CNC(=O)c1c(O)ccc(Cl)c1OC`, the ED50 in [18] turned out to be 0.78 µmol/kg; in [19] it was 2.5 µmol/kg.

On to `CCOc1c(Br)ccc(OC)c1C(=O)NC[C@@H]1CCCN1CC`, for which the ED50 in test [20] is 1.9 µmol/kg; in [21], 0.47 µmol/kg. With `CCc1ccc(OC)c(C(=O)NC[C@@H]2CCCN2CC)c1OC`, the ED50 was determined as 0.95 µmol/kg in test [22] and 14.1 µmol/kg in test [23]. On to `CCc1ccc(O)c(C(=O)NC[C@@H]2CCCN2CC)c1OC`, for which the figures for the ED50 in test [24] and in test [25] were 0.79 µmol/kg and 0.47 µmol/kg, respectively. `CCN1CCC[C@H]1CNC(=O)c1c(O)cccc1OC`: the ED50 in test [26] was found to be 0.4 µmol/kg; in test [27] it was 7.8 µmol/kg. On to `CCN1CCC[C@H]1CNC(=O)c1c(OC)ccc(Br)c1O` (stereo in doubt; 11), for which the ED50 in [28] was determined as 0.32 µmol/kg; in test [29] it was 0.055 µmol/kg.

Consider `CCN1CCC[C@H]1CNC(=O)c1c(OC)ccc(Br)c1O` (stereo in doubt; 26), for which the values for the ED50 in test [30] and in [31] were 0.32 µmol/kg and 0.055 µmol/kg, respectively.

For `O=C(CCCN1CCC(O)(c2ccc(Cl)cc2)CC1)c1ccc(F)cc1` [HALOPERIDOL], the figures for the ED50 in test [32] and in test [33] were 0.29 µmol/kg and 0.27 µmol/kg, respectively. For the molecule `CCN1CCC[C@H]1CNC(=O)c1c(OC)ccc(I)c1O` [IOLOPRIDE], the ED50 in test [34] worked out at 0.54 µmol/kg; in test [35], 0.15 µmol/kg.
